Measured values from different studies.
Protocols differ between the studies behind these lines.
Target: Proto-oncogene tyrosine-protein kinase ROS (ROS1, Homo sapiens, UniProt P08922)

`C[C@@H]1CCN(c2nccc(-c3cnn4ncccc34)n2)C1` gave a remaining binding of 99% (binding; 1 µM).
The remaining binding of `O=C(c1ccc(Nc2ncc(Cl)c(-c3cc4ccccc4s3)n2)cc1)N1CCC(N2CCCC2)CC1` is reported as 31% (binding, competition with immobilised ligand; 1 µM).
For `O=C(Nc1cccnn1)N1CCC(=Cc2cccc(Oc3ccc(C(F)(F)F)cn3)c2)CC1`, the remaining binding was 80% (cell-free assay, competition with immobilised ligand; 1 µM).
`O=C(Nc1c[nH]nc1C(=O)NC1CCNCC1)c1cc(F)cc(F)c1` gave a remaining binding of 100% (binding, competition with immobilised ligand; 1 µM).
`CN(C)c1ncc(F)c(-c2cnn3ncccc23)n1` gave a remaining binding of 87% (binding; 1 µM).
For `CCN1CCN(Cc2ccc(C(=O)Nc3ccc(C)c(Oc4ccc5c(c4)CC(=O)N5)c3)cc2C(F)(F)F)CC1`, the remaining binding was 100% (binding, competition with immobilised ligand; 1 µM).
For `CNC(=O)[C@@H]1CC[C@@H](n2c(-c3ccc4cnccc4c3)nc3ccc(C(=O)NCc4cccc(C(N)=O)c4)cc32)C1`, the remaining binding was 100% (binding, competition with immobilised ligand; 1 µM).
The remaining binding of `CN(CCCC(F)(F)F)c1nccc(-c2cnn3ncccc23)n1` is reported as 79% (binding; 1 µM).
For `COc1cnc(Nc2cccc(S(N)(=O)=O)c2)nc1N1CCN(c2ccccc2)CC1`, the remaining binding was 99% (binding, competition with immobilised ligand; 1 µM).
The remaining binding of `c1cncc(-c2cccc(Nc3nccc(NC4CCCCC4)n3)c2)c1` is reported as 20% (binding, competition with immobilised ligand; 10 µM).
`CO[C@@H](C)c1c(Nc2ccc([C@H](N(C)C(=O)C3CCS(=O)(=O)CC3)C(F)(F)F)cc2)cnc2cc(Cl)nn12` has a remaining binding of 77% (cell-free assay, competition with immobilised ligand; 1 µM).
`Cc1cnn2ncc(-c3ccnc(N(C)C)n3)c2c1` gave a remaining binding of 100% (binding; 1 µM).
`O=C(c1ccc(Nc2ncc(Cl)c(-c3ccc(Cl)s3)n2)cc1)N1CCC(N2CCCC2)CC1` gave a remaining binding of 37% (binding, competition with immobilised ligand; 1 µM).
`N[C@H]1CCN(c2nccc(-c3cnn4ncccc34)n2)C1` gave a remaining binding of 85% (binding; 1 µM).
With `CC(=O)C1=C(C)N(c2cccc(C(F)(F)F)c2)C(=O)N[C@@H]1c1ccc(C#N)nc1` the remaining binding was 100% (cell-free assay, competition with immobilised ligand; 1 µM).
`C=CC(=O)N1CCC(C(=O)NCC(=O)N2CCN(c3nc(-c4cnc(N)nc4C(F)F)nc(N4CCOCC4)n3)CC2)CC1` has a remaining binding of 87% (binding, competition with immobilised ligand; 1 µM).
The remaining binding of `CC(C)(O)c1cncc(-c2nc3ccc(F)cc3n2C2CC2)c1` is reported as 100% (cell-free assay, competition with immobilised ligand; 1 µM).
`O=C(c1ccc(Nc2nccc(-c3cc4ccccc4s3)n2)cc1)N1CCC(N2CCCC2)CC1` gave a remaining binding of 65% (binding, competition with immobilised ligand; 1 µM).
The remaining binding of `CNCc1ccccc1-c1csc([C@@H](C)Nc2nc(C)nc3cc(OC)c(OC)cc23)c1` is reported as 84% (cell-free assay, competition with immobilised ligand; 1 µM).
With `CC1CCCN1c1nccc(-c2cnn3ncccc23)n1` (stereo not shown) the remaining binding was 100% (binding; 1 µM).
For `COc1ccc2c(O[C@@H]3C[C@H]4C(=O)N[C@]5(C(=O)O)CC5/C=C\CCCCC[C@H](NC(=O)OC5CCCC5)C(=O)N4C3)cc(-c3csc(NC(=O)C(C)C)n3)nc2c1C` (stereo partly shown), the remaining binding was 100% (cell-free assay, competition with immobilised ligand; 1 µM).
For `Nc1ncc2c(n1)-c1c([nH]c3ccc(C#CC4CC4)cc13)CCCC2`, the remaining binding was 99% (binding, competition with immobilised ligand; 1 µM).
